{"source": "paper PMC5634372", "about": "(International Journal of Nanomedicine, 2017)", "key": {"MDA-MB-231 xenografts": {"system": "MDA-MB-231 xenografts", "experiment": "Xenograft model of TNBC, tumor growth", "type": "in vivo, SCID mice", "settings": "10 mg/kg iv twice a week for 2 weeks, vs vehicle control", "how_it_was_run": "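Female SCID mice (7–8 weeks) given s.c. rear-flank 1×10^6 MDA-MB-231 cells in 0.1 mL 50% Matrigel. At 100 mm3, randomized (eight per group). Dosed via tail vein twice weekly for 2 weeks with free or SMA-micelle test compound, or vehicle (100 μL; SMA in NaOH, pH 7.4). Tumor volume (L×W×H) by electronic calipers, two independent measurements bi-weekly. Euthanized day 24.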"}, "[1]": {"system": "xenograft model of colon cancer", "settings": "cited from earlier work"}, "TNBC cell lines": {"system": "TNBC cell lines", "settings": "cited from earlier work"}}}
{"smiles": "COc1cc(C=C2CN(C)CC(=Cc3cc(OC)c(OC)c(OC)c3)C2=O)cc(OC)c1OC", "note": "[RL71, 3,5-bis(3,4,5-trimethoxybenzylidene)-1-methylpiperidine-4-one]", "values": [{"measurement": "tumor growth", "setting": "MDA-MB-231 xenografts", "value": "unable to suppress tumor growth"}, {"measurement": "body weight", "setting": "[1]; 4 mg/kg, after 15 days", "value": "nonsignificant loss of body weight"}, {"measurement": "tumor growth", "setting": "[1]; 4 mg/kg/day intraperitoneally for 14 days", "value": "significantly suppressed tumor growth"}, {"measurement": "liver or spleen weight", "setting": "[1]; intraperitoneal administration for 2 weeks", "value": "did not alter liver or spleen weight"}, {"measurement": "growth rate of colon tumors following treatment", "setting": "[1]; over 15 days, 4 mg/kg/day ip", "value": 400, "unit": "%"}, {"measurement": "apoptosis and cell cycle effect", "setting": "TNBC cell lines; 1 µM, several TNBC cell lines", "value": "induced apoptosis and elicited G2/M phase cell cycle arrest"}, {"measurement": "cytotoxic potency relative to curcumin", "setting": "TNBC cell lines; greater than curcumin", "value": 20, "unit": "fold"}]}
